According to ChEMBL document CHEMBL4014350, “Alkoxyurea-Based Histone Deacetylase Inhibitors Increase Cisplatin Potency in Chemoresistant Cancer Cell Lines” (J Med Chem, 2017):
The source made the active and inactive calls. The calls are words filed in the database; no cut-off is given here.

Columns and labels:
CAL-27 [1] = test: Potentiation of 0.316 uM cisplatin-induced cytotoxicity against human CAL27 cells assessed as decrease in cell viability by measuring combination index at 500 uM preincubated for 48 hrs followed by cisplatin treatment measured after 72 hrs by MTT assay; format: functional; conditions: in the assay text read “at 500 nM” for “at 500 uM”
Summary of the method: (§1)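 Cal27 and cisplatin-resistant Cal27CisR cells were preincubated with the HDAC inhibitor for 48 h, then given cisplatin in combination. Viability was read by MTT after 72 h. The combination index was computed by the Chou–Talalay method: CI > 1 is antagonism, CI = 1 is additive, and CI < 0.9 is synergism. Points with fraction affected below 0.20 were flagged.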

CAL-27 [2] = test: Induction of apoptosis in human CAL27 cells at 1 uM for 48 hrs by propidium iodide dye-based flow cytometry; format: functional, cell-based
CAL-27 [3] = test: Potentiation of 2 uM cisplatin-induced cytotoxicity against human CAL27 cells assessed as decrease in cell viability by measuring combination index at 200 uM preincubated for 48 hrs followed by cisplatin treatment measured after 72 hrs by MTT assay; format: functional; conditions: in the assay text read “at 200 nM” for “at 200 uM”
Summary of the method: (§2)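 HDAC inhibitor was added 48 h before cisplatin, then cells were exposed to cisplatin for 72 h and viability was read by MTT assay. Combination index was computed by the Chou–Talalay method: CI > 1 is antagonism, CI = 1 additive, CI < 0.9 synergism. Points with fraction affected below 0.20 were flagged.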

[4] = target: T1, Histone deacetylase 1/6 (Homo sapiens) (UniProt Q13547+Q9UBN7); test: Inhibition of HDAC1/HDAC6 in human Cal27CisR cells assessed as potentiation of 5 uM cisplatin-induced cytotoxicity by measuring combination index at 100 nM preincubated for 48 hrs followed by cisplatin treatment measured after 72 hrs by MTT assay
[5] = target: T1, Histone deacetylase 1/6 (Homo sapiens); test: Inhibition of HDAC1/HDAC6 in human Cal27CisR cells assessed as potentiation of 10 uM cisplatin-induced cytotoxicity by measuring combination index at 400 uM preincubated for 48 hrs followed by cisplatin treatment measured after 72 hrs by MTT assay; format: cell-based
Summary of the method: (§3)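 Cal27CisR cells preincubated 48 h with the HDAC inhibitor, then exposed to cisplatin for 72 h. Viability read by MTT. Combination index calculated by the Chou–Talalay method: CI > 1 antagonism, CI = 1 additive, CI < 0.9 synergism. Points with fraction affected below 0.20 are flagged. Values are the mean of three experiments.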

[6] = target: T1, Histone deacetylase 1/6 (Homo sapiens); test: Inhibition of HDAC1/HDAC6 in human Cal27CisR cells assessed as potentiation of 20 uM cisplatin-induced cytotoxicity by measuring combination index at 400 nM preincubated for 48 hrs followed by cisplatin treatment measured after 72 hrs by MTT assay
CAL-27 [7] = test: Potentiation of 0.5 uM cisplatin-induced cytotoxicity against human CAL27 cells assessed as decrease in cell viability by measuring combination index at 300 uM preincubated for 48 hrs followed by cisplatin treatment measured after 72 hrs by MTT assay; format: functional; conditions: in the assay text read “at 300 nM” for “at 300 uM”; summary of the method: as §1
CAL-27 [8] = test: Potentiation of 0.316 uM cisplatin-induced cytotoxicity against human CAL27 cells assessed as decrease in cell viability by measuring combination index at 200 uM preincubated for 48 hrs followed by cisplatin treatment measured after 72 hrs by MTT assay; format: functional; conditions: in the assay text read “at 200 nM” for “at 200 uM”; summary of the method: as §1
[9] = target: T1, Histone deacetylase 1/6 (Homo sapiens); test: Inhibition of HDAC1/HDAC6 in human Cal27CisR cells assessed as potentiation of 20 uM cisplatin-induced cytotoxicity by measuring combination index at 300 nM preincubated for 48 hrs followed by cisplatin treatment measured after 72 hrs by MTT assay
CAL-27 [10] = test: Potentiation of 5 uM cisplatin-induced cytotoxicity against human CAL27 cells assessed as decrease in cell viability by measuring combination index at 100 uM preincubated for 48 hrs followed by cisplatin treatment measured after 72 hrs by MTT assay; format: functional; conditions: in the assay text read “at 100 nM” for “at 100 uM”; summary of the method: as §2
Cal27CisR = test: Induction of apoptosis in human Cal27CisR cells at 1 uM for 48 hrs by propidium iodide dye-based flow cytometry; format: functional, cell-based
[11] = target: T1, Histone deacetylase 1/6 (Homo sapiens); test: Inhibition of HDAC1/HDAC6 in human Cal27CisR cells assessed as potentiation of 5 uM cisplatin-induced cytotoxicity by measuring combination index at 400 uM preincubated for 48 hrs followed by cisplatin treatment measured after 72 hrs by MTT assay; format: cell-based; summary of the method: as §1
[12] = target: T1, Histone deacetylase 1/6 (Homo sapiens); test: Inhibition of HDAC1/HDAC6 in human Cal27CisR cells assessed as potentiation of 20 uM cisplatin-induced cytotoxicity by measuring combination index at 100 nM preincubated for 48 hrs followed by cisplatin treatment measured after 72 hrs by MTT assay
CAL-27 [13] = test: Potentiation of 0.5 uM cisplatin-induced cytotoxicity against human CAL27 cells assessed as decrease in cell viability by measuring combination index at 100 uM preincubated for 48 hrs followed by cisplatin treatment measured after 72 hrs by MTT assay; format: functional; conditions: in the assay text read “at 100 nM” for “at 100 uM”; summary of the method: as §1
[14] = target: T1, Histone deacetylase 1/6 (Homo sapiens); test: Inhibition of HDAC1/HDAC6 in human Cal27CisR cells assessed as potentiation of 3.16 uM cisplatin-induced cytotoxicity by measuring combination index at 200 uM preincubated for 48 hrs followed by cisplatin treatment measured after 72 hrs by MTT assay; format: cell-based; summary of the method: as §3
CAL-27 [15] = test: Potentiation of 0.316 uM cisplatin-induced cytotoxicity against human CAL27 cells assessed as decrease in cell viability by measuring combination index at 700 uM preincubated for 48 hrs followed by cisplatin treatment measured after 72 hrs by MTT assay; format: functional; conditions: in the assay text read “at 700 nM” for “at 700 uM”; summary of the method: as §1
[16] = target: T1, Histone deacetylase 1/6 (Homo sapiens); test: Inhibition of HDAC1/HDAC6 in human Cal27CisR cells assessed as potentiation of 5 uM cisplatin-induced cytotoxicity by measuring combination index at 300 nM preincubated for 48 hrs followed by cisplatin treatment measured after 72 hrs by MTT assay
CAL-27 [17] = test: Potentiation of cisplatin-induced cytotoxicity against human CAL27 cells assessed as decrease in cell viability at 0.5 uM preincubated for 48 hrs followed by cisplatin treatment measured after 72 hrs by MTT assay relative to cisplatin alone; format: functional
Summary of the method: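 Cells were preincubated 48 h with HDAC inhibitor, then cisplatin was added over a concentration range for 72 h, with MTT read-out. Shift factor is cisplatin-alone IC50 divided by combination IC50. Data are mean ± SEM of pooled data from at least three independent experiments, each in triplicate. Significance was by t test (p < 0.05).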

CAL-27 [18] = test: Potentiation of 5 uM cisplatin-induced cytotoxicity against human CAL27 cells assessed as decrease in cell viability by measuring combination index at 300 uM preincubated for 48 hrs followed by cisplatin treatment measured after 72 hrs by MTT assay; format: functional; conditions: in the assay text read “at 300 nM” for “at 300 uM”; summary of the method: as §2

T1 sequence (Q13547 whole entry, looked up): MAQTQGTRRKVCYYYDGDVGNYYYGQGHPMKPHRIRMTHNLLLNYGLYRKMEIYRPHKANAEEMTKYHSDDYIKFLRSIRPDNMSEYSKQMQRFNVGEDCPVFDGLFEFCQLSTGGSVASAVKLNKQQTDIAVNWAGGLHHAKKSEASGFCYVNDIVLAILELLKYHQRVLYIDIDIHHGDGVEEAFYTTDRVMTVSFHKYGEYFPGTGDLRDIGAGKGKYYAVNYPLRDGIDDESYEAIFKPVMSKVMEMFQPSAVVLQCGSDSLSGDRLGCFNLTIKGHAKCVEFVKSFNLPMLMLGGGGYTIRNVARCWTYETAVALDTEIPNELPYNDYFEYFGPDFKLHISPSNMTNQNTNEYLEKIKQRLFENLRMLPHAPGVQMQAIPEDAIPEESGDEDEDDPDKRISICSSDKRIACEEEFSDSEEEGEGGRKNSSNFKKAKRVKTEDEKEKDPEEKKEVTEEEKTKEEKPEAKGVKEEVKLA
T1 sequence (Q9UBN7 whole entry, looked up): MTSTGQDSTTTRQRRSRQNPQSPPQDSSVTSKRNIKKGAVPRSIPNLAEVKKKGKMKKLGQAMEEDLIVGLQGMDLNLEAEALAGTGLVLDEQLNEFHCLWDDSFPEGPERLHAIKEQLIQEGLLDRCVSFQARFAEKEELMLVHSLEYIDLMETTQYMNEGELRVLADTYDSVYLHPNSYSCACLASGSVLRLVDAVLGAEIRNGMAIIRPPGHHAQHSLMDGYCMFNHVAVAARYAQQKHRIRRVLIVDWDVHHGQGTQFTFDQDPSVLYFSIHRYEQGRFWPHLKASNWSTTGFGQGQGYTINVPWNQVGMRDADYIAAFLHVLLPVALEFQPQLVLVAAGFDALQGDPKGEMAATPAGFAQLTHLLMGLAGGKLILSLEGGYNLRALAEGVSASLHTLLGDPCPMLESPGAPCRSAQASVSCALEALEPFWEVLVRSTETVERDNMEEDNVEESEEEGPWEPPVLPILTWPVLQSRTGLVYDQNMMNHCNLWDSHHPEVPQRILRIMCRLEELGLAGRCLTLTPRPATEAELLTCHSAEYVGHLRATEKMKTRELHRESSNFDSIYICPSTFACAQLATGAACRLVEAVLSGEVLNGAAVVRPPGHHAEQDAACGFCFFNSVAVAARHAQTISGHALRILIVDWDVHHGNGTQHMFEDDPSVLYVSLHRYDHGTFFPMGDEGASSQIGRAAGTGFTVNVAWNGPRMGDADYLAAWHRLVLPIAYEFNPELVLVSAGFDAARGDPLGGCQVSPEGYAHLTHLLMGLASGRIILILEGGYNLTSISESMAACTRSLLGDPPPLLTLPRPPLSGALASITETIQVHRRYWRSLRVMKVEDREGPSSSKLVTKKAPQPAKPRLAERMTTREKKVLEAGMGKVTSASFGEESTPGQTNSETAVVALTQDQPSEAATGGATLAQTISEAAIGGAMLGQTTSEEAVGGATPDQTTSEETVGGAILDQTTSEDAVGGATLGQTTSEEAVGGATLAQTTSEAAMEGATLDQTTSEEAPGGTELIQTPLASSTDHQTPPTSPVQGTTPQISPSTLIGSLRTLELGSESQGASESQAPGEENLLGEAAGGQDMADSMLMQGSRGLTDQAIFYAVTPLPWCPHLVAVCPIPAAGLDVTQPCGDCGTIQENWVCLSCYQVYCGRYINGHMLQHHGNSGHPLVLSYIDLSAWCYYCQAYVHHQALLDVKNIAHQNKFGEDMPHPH

Row | Structure (SMILES) | CI (CAL-27 [1]) | Activity (CAL-27 [2]) | CI (CAL-27 [3]) | CI [4] | CI [5] | CI [6] | CI (CAL-27 [7]) | CI (CAL-27 [8]) | CI [9] | CI (CAL-27 [10]) | Activity (Cal27CisR) | CI [11] | CI [12] | CI (CAL-27 [13]) | CI [14] | CI (CAL-27 [15]) | CI [16] | fold change (FC) (CAL-27 [17]) | CI (CAL-27 [18])
1 | COc1cc(NC(=O)NOCCCCCC(=O)NO)c2ncccc2c1 | 0.86 | – | – | – | – | – | – | – | – | – | – | – | – | – | – | – | – | – | –
2 | COc1cc(NC(=O)NOCCCCCC(=O)NO)c2nccc(C)c2c1 | – | inactive | 0.39 | < 0.2 | 0.26 | 0.28 | <0.2 | <0.2 | 0.34 | 0.5 | inactive | 0.56 | 0.73 | <0.2 | < 0.2 | 0.68 | < 0.2 | 6.1 | 0.25
3 | COc1cc(NC(=O)NOCCCCCC(=O)NO)c2nc(OC)cc(C)c2c1 | 0.79 | inactive | 0.33 | 0.66 | 0.16 | 0.16 | <0.2 | <0.2 | 0.17 | 0.26 | inactive | 0.19 | 0.34 | <0.2 | 0.87 | 0.82 | 0.25 | 8.7 | 0.32
